The text below walks through data of ChEMBL document CHEMBL2311295 (J Med Chem, 2013).

As a reminder, the IC50 is the point on the concentration scale where inhibition reaches its midpoint. A lower IC50 goes with inhibition by little substance.

The test system of one experiment is HCT-116. The experiment can be described thus: Cytotoxicity against human HCT116 cells after 72 hrs by phosphatase assay. Type of experiment: functional, cell-based. Conditions: HCT-116, 72 h. The method, boiled down: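 Cells diluted to 30,000 cells/mL in DMEM with 10% FBS and seeded into 96-well plates (100 μL per well), then grown 24 h at 37 °C under 5% CO2. Test agents were made as 1 mM DMSO stocks with 10-fold serial dilutions and tested at six concentrations over 0–1,000 nM or 0–10,000 nM, in duplicate, for 72 h. Acid phosphatase read-out: substrate in 0.1 M NaOAc pH 5.5 with 0.1% Triton X-100, 15 min at 37 °C, stopped with NaOH, A405.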

The subject of a further experiment is HCT-116/VM46. The experiment can be described thus: Cytotoxicity against vinblastine-resistant human HCT116/VM46 cells after 72 hrs by phosphatase assay. The format is functional, cell-based. The note with it: HCT-116/VM46, 72 h. Summed up:
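Cells diluted to 30,000 cells/mL in DMEM with 10% FBS and seeded into 96-well plates (100 μL per well), then grown 24 h at 37 °C under 5% CO2. Test agents were made as 1 mM DMSO stocks with 10-fold serial dilutions and tested at six concentrations over 0–1,000 nM or 0–10,000 nM, in duplicate, for 72 h. Acid phosphatase read-out: substrate in 0.1 M NaOAc pH 5.5 with 0.1% Triton X-100, 15 min at 37 °C, stopped with NaOH, A405. IC50 is the mean of 4–16 determinations.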

For `CC[C@]1(N=[N+]=[N-])C[C@H]2CN(CCc3c([nH]c4ccccc34)[C@@](C(=O)OC)(c3cc4c(cc3OC)N(C)[C@H]3[C@@](O)(C(=O)OC)[C@H](OC(C)=O)[C@]5(CC)C=CCN6CC[C@]43[C@@H]65)C2)C1`, in the experiment with HCT-116, inhibition was half-maximal at 690 nM (IC50).
The same measure, in the same setting: in the case of `CC[C@]1(SC#N)C[C@H]2CN(CCc3c([nH]c4ccccc34)[C@@](C(=O)OC)(c3cc4c(cc3OC)N(C)[C@H]3[C@@](O)(C(=O)OC)[C@H](OC(C)=O)[C@]5(CC)C=CCN6CC[C@]43[C@@H]65)C2)C1` it was 550 nM.
Regarding `CCCCNC(=O)N[C@@]1(CC)C[C@H]2CN(CCc3c([nH]c4ccccc34)[C@@](C(=O)OC)(c3cc4c(cc3OC)N(C)[C@H]3[C@@](O)(C(=O)OC)[C@H](OC(C)=O)[C@]5(CC)C=CCN6CC[C@]43[C@@H]65)C2)C1`, the values for the IC50 in the experiment with HCT-116/VM46 and with HCT-116 were 270 nM and 4.6 nM, respectively.
On to `CC[C@]1(NC(=O)NCCc2ccccc2)C[C@H]2CN(CCc3c([nH]c4ccccc34)[C@@](C(=O)OC)(c3cc4c(cc3OC)N(C)[C@H]3[C@@](O)(C(=O)OC)[C@H](OC(C)=O)[C@]5(CC)C=CCN6CC[C@]43[C@@H]65)C2)C1`, for which the figures for the half-maximal inhibitory concentration (IC50) in the experiment with HCT-116/VM46 and in the experiment with HCT-116 were 590 nM and 6.3 nM, respectively.
The matching figures for `CC[C@]1(N)C[C@H]2CN(CCc3c([nH]c4ccccc34)[C@@](C(=O)OC)(c3cc4c(cc3OC)N(C)[C@H]3[C@@](O)(C(=O)OC)[C@H](OC(C)=O)[C@]5(CC)C=CCN6CC[C@]43[C@@H]65)C2)C1`: more than 10000 nM and 600 nM.
The matching figures for `CC[C@]1(NC(=O)Nc2ccc(C)cc2)C[C@H]2CN(CCc3c([nH]c4ccccc34)[C@@](C(=O)OC)(c3cc4c(cc3OC)N(C)[C@H]3[C@@](O)(C(=O)OC)[C@H](OC(C)=O)[C@]5(CC)C=CCN6CC[C@]43[C@@H]65)C2)C1`: 330 nM and 4.8 nM.
Regarding `CC[C@]1(NC(N)=S)C[C@H]2CN(CCc3c([nH]c4ccccc34)[C@@](C(=O)OC)(c3cc4c(cc3OC)N(C)[C@H]3[C@@](O)(C(=O)OC)[C@H](OC(C)=O)[C@]5(CC)C=CCN6CC[C@]43[C@@H]65)C2)C1`, the IC50 with HCT-116/VM46 was 2000 nM; in the experiment on HCT-116 it was 7.7 nM.
The matching figures for `CC[C@]1(NC(=O)NC(C)(C)C)C[C@H]2CN(CCc3c([nH]c4ccccc34)[C@@](C(=O)OC)(c3cc4c(cc3OC)N(C)[C@H]3[C@@](O)(C(=O)OC)[C@H](OC(C)=O)[C@]5(CC)C=CCN6CC[C@]43[C@@H]65)C2)C1`: 670 nM and 20 nM.
Regarding `CC[C@]1(NC=O)C[C@H]2CN(CCc3c([nH]c4ccccc34)[C@@](C(=O)OC)(c3cc4c(cc3OC)N(C)[C@H]3[C@@](O)(C(=O)OC)[C@H](OC(C)=O)[C@]5(CC)C=CCN6CC[C@]43[C@@H]65)C2)C1`, the 50% inhibitory concentration (IC50) with HCT-116 came to 85 nM.
For `CC[C@]1(NC(N)=O)C[C@H]2CN(CCc3c([nH]c4ccccc34)[C@@](C(=O)OC)(c3cc4c(cc3OC)N(C)[C@H]3[C@@](O)(C(=O)OC)[C@H](OC(C)=O)[C@]5(CC)C=CCN6CC[C@]43[C@@H]65)C2)C1`, the concentration for half-maximal inhibition (IC50) is 4400 nM in the experiment on HCT-116/VM46 and 7.5 nM with HCT-116.
For `CC[C@]1(NC(=O)NC2CCCCC2)C[C@H]2CN(CCc3c([nH]c4ccccc34)[C@@](C(=O)OC)(c3cc4c(cc3OC)N(C)[C@H]3[C@@](O)(C(=O)OC)[C@H](OC(C)=O)[C@]5(CC)C=CCN6CC[C@]43[C@@H]65)C2)C1`, the 50% inhibitory concentration (IC50) was 450 nM in the experiment on HCT-116/VM46 and 5.4 nM in the experiment on HCT-116.
The matching figures for `CC[C@]1(OC(=O)N(C)C)C[C@H]2CN(CCc3c([nH]c4ccccc34)[C@@](C(=O)OC)(c3cc4c(cc3OC)N(C)[C@H]3[C@@](O)(C(=O)OC)[C@H](OC(C)=O)[C@]5(CC)C=CCN6CC[C@]43[C@@H]65)C2)C1`: 9100 nM and 4700 nM.
On to `CC[C@]1(NC(=O)NCc2ccccc2)C[C@H]2CN(CCc3c([nH]c4ccccc34)[C@@](C(=O)OC)(c3cc4c(cc3OC)N(C)[C@H]3[C@@](O)(C(=O)OC)[C@H](OC(C)=O)[C@]5(CC)C=CCN6CC[C@]43[C@@H]65)C2)C1`, for which the values for the IC50 with HCT-116/VM46 and in the experiment on HCT-116 were 740 nM and 7.3 nM, respectively.
The matching figures for `CC[C@]1(NC(=O)NCc2ccccn2)C[C@H]2CN(CCc3c([nH]c4ccccc34)[C@@](C(=O)OC)(c3cc4c(cc3OC)N(C)[C@H]3[C@@](O)(C(=O)OC)[C@H](OC(C)=O)[C@]5(CC)C=CCN6CC[C@]43[C@@H]65)C2)C1`: 670 nM and 5.6 nM.
Take `CC[C@]1(NC(=O)Nc2ccccc2)C[C@H]2CN(CCc3c([nH]c4ccccc34)[C@@](C(=O)OC)(c3cc4c(cc3OC)N(C)[C@H]3[C@@](O)(C(=O)OC)[C@H](OC(C)=O)[C@]5(CC)C=CCN6CC[C@]43[C@@H]65)C2)C1`: the half-maximal inhibitory concentration (IC50) in the experiment with HCT-116/VM46 worked out at 390 nM; with HCT-116, 5.1 nM.
As for `CCN(CC)C(=O)N[C@@]1(CC)C[C@H]2CN(CCc3c([nH]c4ccccc34)[C@@](C(=O)OC)(c3cc4c(cc3OC)N(C)[C@H]3[C@@](O)(C(=O)OC)[C@H](OC(C)=O)[C@]5(CC)C=CCN6CC[C@]43[C@@H]65)C2)C1`, the concentration for half-maximal inhibition (IC50) in the experiment on HCT-116/VM46 came out at 450 nM; in the experiment with HCT-116, 6.7 nM.
`CC[C@]12C=CCN3CC[C@@]4(c5cc([C@@]6(C(=O)OC)C[C@@H]7CN(CCc8c6[nH]c6ccccc86)C[C@@](CC)(N(C)C)C7)c(OC)cc5N(C)[C@H]4[C@@](O)(C(=O)OC)[C@@H]1OC(C)=O)[C@@H]32`: the values for the IC50 in the experiment on HCT-116/VM46 and with HCT-116 were more than 10000 nM and 980 nM, respectively.
As for `CC[C@]1(NC(=O)NCCO)C[C@H]2CN(CCc3c([nH]c4ccccc34)[C@@](C(=O)OC)(c3cc4c(cc3OC)N(C)[C@H]3[C@@](O)(C(=O)OC)[C@H](OC(C)=O)[C@]5(CC)C=CCN6CC[C@]43[C@@H]65)C2)C1`, the IC50 was more than 1000 nM in the experiment with HCT-116/VM46 and 8.8 nM in the experiment with HCT-116.
The matching figures for `CC[C@]1(NC(=O)Nc2ccc(Cl)cc2)C[C@H]2CN(CCc3c([nH]c4ccccc34)[C@@](C(=O)OC)(c3cc4c(cc3OC)N(C)[C@H]3[C@@](O)(C(=O)OC)[C@H](OC(C)=O)[C@]5(CC)C=CCN6CC[C@]43[C@@H]65)C2)C1`: 590 nM and 6.7 nM.
Consider `CC[C@]1(NC(=O)OC)C[C@H]2CN(CCc3c([nH]c4ccccc34)[C@@](C(=O)OC)(c3cc4c(cc3OC)N(C)[C@H]3[C@@](O)(C(=O)OC)[C@H](OC(C)=O)[C@]5(CC)C=CCN6CC[C@]43[C@@H]65)C2)C1`, for which, in the experiment on HCT-116, half-maximal inhibition (IC50) required 75 nM.
In the experiment with HCT-116, `CC[C@]1(NC(=O)Oc2ccc([N+](=O)[O-])cc2)C[C@H]2CN(CCc3c([nH]c4ccccc34)[C@@](C(=O)OC)(c3cc4c(cc3OC)N(C)[C@H]3[C@@](O)(C(=O)OC)[C@H](OC(C)=O)[C@]5(CC)C=CCN6CC[C@]43[C@@H]65)C2)C1` gave a half-maximal inhibitory concentration (IC50) of 55 nM.
On to `CC[C@]1(NC(=O)Nc2ccc(C(F)(F)F)cc2)C[C@H]2CN(CCc3c([nH]c4ccccc34)[C@@](C(=O)OC)(c3cc4c(cc3OC)N(C)[C@H]3[C@@](O)(C(=O)OC)[C@H](OC(C)=O)[C@]5(CC)C=CCN6CC[C@]43[C@@H]65)C2)C1`, for which the values for the half-inhibitory concentration (IC50) in the experiment with HCT-116/VM46 and in the experiment on HCT-116 were 610 nM and 7.1 nM, respectively.
For the compound `CC[C@]1(NC(C)=O)C[C@H]2CN(CCc3c([nH]c4ccccc34)[C@@](C(=O)OC)(c3cc4c(cc3OC)N(C)[C@H]3[C@@](O)(C(=O)OC)[C@H](OC(C)=O)[C@]5(CC)C=CCN6CC[C@]43[C@@H]65)C2)C1`, in the experiment with HCT-116, inhibition was half-maximal at 90 nM (IC50).
As to `CC[C@]1(NC(=S)Nc2ccccc2)C[C@H]2CN(CCc3c([nH]c4ccccc34)[C@@](C(=O)OC)(c3cc4c(cc3OC)N(C)[C@H]3[C@@](O)(C(=O)OC)[C@H](OC(C)=O)[C@]5(CC)C=CCN6CC[C@]43[C@@H]65)C2)C1`, the half-inhibitory concentration (IC50) amounted to 650 nM in the experiment with HCT-116/VM46 and 40 nM with HCT-116.
Turning to `CC[C@@H]1C[C@H]2CN(CCc3c([nH]c4ccccc34)[C@@](C(=O)OC)(c3cc4c(cc3OC)N(C)[C@H]3[C@@](O)(C(=O)OC)[C@H](OC(C)=O)[C@]5(CC)C=CCN6CC[C@]43[C@@H]65)C2)C1` [ROSEAMINE], the half-inhibitory concentration (IC50) in the experiment with HCT-116 amounted to 60 nM.
For the compound `CC[C@]1(NC(=S)NCCc2ccc(F)cc2)C[C@H]2CN(CCc3c([nH]c4ccccc34)[C@@](C(=O)OC)(c3cc4c(cc3OC)N(C)[C@H]3[C@@](O)(C(=O)OC)[C@H](OC(C)=O)[C@]5(CC)C=CCN6CC[C@]43[C@@H]65)C2)C1`, the IC50 turned out to be 750 nM with HCT-116/VM46 and 60 nM with HCT-116.
On to `CC[C@]1(NC(=O)NCc2ccco2)C[C@H]2CN(CCc3c([nH]c4ccccc34)[C@@](C(=O)OC)(c3cc4c(cc3OC)N(C)[C@H]3[C@@](O)(C(=O)OC)[C@H](OC(C)=O)[C@]5(CC)C=CCN6CC[C@]43[C@@H]65)C2)C1`, for which the IC50 in the experiment on HCT-116/VM46 turned out to be 530 nM; with HCT-116 it was 5.1 nM.
The matching figures for `CC[C@]1(NC(=O)Nc2ccc(OC)cc2)C[C@H]2CN(CCc3c([nH]c4ccccc34)[C@@](C(=O)OC)(c3cc4c(cc3OC)N(C)[C@H]3[C@@](O)(C(=O)OC)[C@H](OC(C)=O)[C@]5(CC)C=CCN6CC[C@]43[C@@H]65)C2)C1`: 230 nM and 2 nM.
`CC[C@]1(N=C=S)C[C@H]2CN(CCc3c([nH]c4ccccc34)[C@@](C(=O)OC)(c3cc4c(cc3OC)N(C)[C@H]3[C@@](O)(C(=O)OC)[C@H](OC(C)=O)[C@]5(CC)C=CCN6CC[C@]43[C@@H]65)C2)C1` registered an IC50 in the experiment with HCT-116 of 530 nM.
